The campaign covered roughly 300,000 compounds. About 1,000 (0.33%) were called active. This excerpt belongs to a sample that is enriched for actives. Values without a mark were called inactive.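 How the source made its calls: active means inhibition above the mean of all tested compounds plus 3 SD, set per screening campaign (cut at about 45% in these data); inactive means the rest.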
tested on: HCV core protein (residues 1-106) dimerization; experiment: inhibitors of HCV core protein dimerization, primary screen, biochemical, TR-FRET, high-throughput (AID 1899); details: TR-FRET GST/Flag-core106 dimerization, 1536-well; at 5 µM; stronger effect = higher value
Summary of the method: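 Assay system: Tagged HCV core106 pair (GST and Flag) | Buffer or medium: KF-containing HEPES buffer, pH 7.45, DTT, CHAPS, BSA | Also added: Eu donor and XL665 acceptor anti-tag antibodies | Dosing: One concentration, 5 µM, in 0.5% DMSO | Timing: 4 h at 22.5 °C | Technique: TR-FRET 671 and 617 nm emission | Repeats: Singlicate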

| Compound | inhibition |
| --- | --- |
| C=CCC(Nc1ccccc1)c1cccc(OC)c1OC (centres undefined) | 2.92% |
| N#CC1=C(N)Oc2c(sc3ccccc23)C1c1ccco1 (centres undefined) | 54.5% (active) |
| COc1cccc(/C=C2\Sc3ccc(C(=O)NCC4CCCO4)cc3N(C)C2=O)c1 (centres undefined) | 4.72% |
| Cc1ccc(N=C2NC(=O)/C(=C/C=C/c3ccco3)S2)cc1C | 61.8% (active) |
| Cc1cc(C(=O)N/N=C/c2ccc(O)c([N+](=O)[O-])c2)c(C)n1-c1ccc(F)cc1 | 70.4% (active) |
| Cc1nc2c(c(C)nn2-c2ccccc2)c(C)c1C | -4.33% |
| O=C(CCCN1C(=O)/C(=C\c2ccccc2)SC1=S)Nc1ccccc1O | 1.56% |
| Cc1cc(NC(=O)CCC(=O)N(CC(=O)NC2CCCC2)c2ccc(F)cc2)no1 | 0.03% |
| CN(C(=O)COC(=O)c1nc(Cl)ccc1Cl)C1CCS(=O)(=O)C1 (centres undefined) | 5.01% |
| CSc1ccc(-c2c(C#N)c(N)nc3c2c(C)nn3-c2ccccc2)cc1 | 49.1% (active) |
| CCCc1nc2c(c(=O)c3ccccc3n2C)c(=O)n1C1CCCCCC1 | 10.2% |
| Cc1cc2nc3c(=O)n(Cc4ccccc4)c(=O)[nH]c3nc2cc1N | 7.8% |
| Cc1noc(/C=C/c2ccco2)c1S(=O)(=O)N1CCC(C(=O)N2CCc3ccccc32)CC1 | 66.4% (active) |
| C[C@H]1CCC(=O)N([C@H](CSc2ccccc2)Cc2ccccc2)CC1 | -3.23% |
| CCOC(=O)CSC1=C(C#N)C(c2sccc2C)CC(=O)N1 (centres undefined) | 6.38% |
| O=C(NCc1ccccn1)c1ccc2nc(-c3ccco3)c(-c3ccco3)nc2c1 | 77.7% (active) |
| CN(C(=O)COC(=O)c1cc(-c2ccco2)nc2ccccc12)C1CCS(=O)(=O)C1 (centres undefined) | 77.2% (active) |
| CCOc1ccccc1/C=c1\sc2nc(-c3ccco3)nn2c1=O | 62.2% (active) |
| CC1(OC(=O)CCc2ccccc2)C(=O)C=C2C=C(c3ccc(C#N)cc3)N(CCc3ccccn3)C=C2C1=O (centres undefined) | 13.8% |
| CN(C)c1ccc(C(=S)N2CCN(C(=S)Nc3ccc(Cl)cc3)CC2)cc1 | 13% |
| CC(C)NC(=O)NC(=O)COC(=O)c1ccc(NC(=O)CC#N)cc1 | -2.82% |
| Cc1nn(-c2ccccc2)c2c1C(c1ccc(F)cc1)C(C#N)=C(N)O2 (centres undefined) | -4.93% |
| COc1ccc(S(=O)(=O)N/N=C\c2ccc(OC)c(COc3ccc(C)cc3[N+](=O)[O-])c2)cc1 | 56% (active) |

| Compound | inhibition |
| --- | --- |
| Nc1nonc1-n1nnc(C(=O)N/N=C/C2CCCCC2)c1-c1ccccc1 | -6.4% |
| Cc1noc(/C=C/c2ccco2)c1S(=O)(=O)N1CCC(C(=O)Nc2ccc(Cl)cn2)CC1 | 9.46% |
| CCNC(=O)c1sccc1-n1cccc1 | 0.55% |
| Nc1c(-c2ccc(F)cc2)cnc2ncnn12 | 0.37% |
| CC(=O)c1ccc(S(=O)(=O)N2CCN(c3nc4c(C)c(C)ccc4cc3C#N)CC2)cc1 | 60.9% (active) |
| N#Cc1ccccc1CN1C(=O)S/C(=C/c2cccn2-c2cccc(C(=O)O)c2)C1=O | 74.2% (active) |
| CCCn1c(O)c(CN2CCCC(C)C2)c(C)c(C#N)c1=O (centres undefined) | -8.8% |
| Cc1ccc(C)c2[nH]c(=O)c(CN(Cc3cccnc3)C(=S)NCc3ccco3)cc12 | 7.88% |
| Cc1cccc(C(=O)OC(C)C(=O)NC2CCCc3ccccc32)c1O (centres undefined) | -6.15% |
| O=C(N=C1SC2CS(=O)(=O)CC2N1c1cc(Cl)ccc1Cl)C1CC1 (centres undefined) | -2.57% |
| Cc1ccc(CN(N=Nc2nonc2N)c2nonc2N)c(C)c1 | 0.98% |
| CC(C)(C)CC(=O)Nc1nnc(SCC(=O)NCc2cccs2)s1 | 10.5% |
| O=C(Nc1ccc(S(=O)(=O)Nc2nccs2)cc1)c1cc(-c2ccncc2)nc2ccccc12 | 76% (active) |
| CC(C)C(C)(C#N)NC(=O)CSc1nc2scc(-c3ccccc3)c2c(=O)[nH]1 (centres undefined) | 13.3% |
| CCOc1ccc(/C=C(/NC(=O)c2ccccc2)C(=O)NCCC(=O)O)cc1 | 2.36% |
| O=C(c1cc(C(=O)N2CCN(c3ccc(F)cc3)CC2)cc([N+](=O)[O-])c1)N1CCN(c2ccc(F)cc2)CC1 | 19% |
| Cc1cc(C)n(CCNC(=O)CC2C(=O)NCCN2Cc2ccc(C)o2)n1 (centres undefined) | 2.72% |
| C=C1CCN([C@@H](Cc2ccccc2)C(=O)N2CCOCC2)S(=O)(=O)c2ccccc21 | 5.65% |
| Cc1ccc(-c2cc(C(=O)N/N=C/C=C/c3ccco3)c3ccccc3n2)cc1C | 68.2% (active) |
| C=CCn1c(C)cc(C2=NNC(=NCC)SC2)c1C | -4.1% |
| Cc1c(-c2cccc(Cl)c2)nc2ccccc2c1C(=O)OCC(=O)N(C)C1CCS(=O)(=O)C1 (centres undefined) | 1.86% |
| COc1ccccc1N(CC(=O)Nc1ccc(C(F)(F)F)cc1)S(C)(=O)=O | -4.98% |
| COc1ccc2c(CC(=O)OCC(=O)NC(N)=O)coc2c1 | -9.08% |

| Compound | inhibition |
| --- | --- |
| CCOC(=O)N1CCN(C(=O)CSc2nc(C)nc3c2c(=O)n(C)c(=O)n3C)CC1 | -1.3% |
| Nc1ccc2nc3c(=O)[nH]c(=S)[nH]c3nc2c1 | 47.1% (active) |
| COc1ccc(/C=N\NC(=O)c2sc(N)nc2C)cc1OC | 1.3% |
| O=C(O)CCCC(=O)N1N=C(c2ccco2)CC1c1ccco1 (centres undefined) | -3.41% |
| Cc1ccc(NC(=O)c2cc(-c3ccc(C)o3)nc3ccccc23)nc1 | 49.3% (active) |
| O=C(NCC(c1cccs1)N1CCOCC1)c1cc(-c2ccccn2)nc2ccccc12 (centres undefined) | 0.32% |
| CCOC(=O)c1cc(C#N)c(N2CCCCC2)nc1-c1ccccc1 | 13.8% |
| CCOc1ccc(-c2nnn(CC(=O)N3CCN(c4ccc(OC)cc4)CC3)n2)cc1OCC | 7.89% |
| Cc1ccc(S(=O)(=O)N/N=C\c2cc3c(cc2[N+](=O)[O-])OCO3)cc1 | 2.28% |
| COc1ccc(OCC(=O)NN2Cc3ccccc3C2=N)cc1 | -6.41% |
| COc1ccc(C(=O)c2c3ccc([N+](=O)[O-])cc3[n+]([O-])n2CCCN)cc1 | 1.89% |
| O=c1cc(O)nc(SCc2ccccc2Cl)[nH]1 | -5.09% |
| Cc1ccc(Cc2cnc(NC(=O)/C(C#N)=C/c3ccc(-c4cccc([N+](=O)[O-])c4)o3)s2)cc1 | 46.7% (active) |
| CCOc1ccc(NC(=S)NC(=O)/C=C/c2ccc(OC)cc2)c([N+](=O)[O-])c1 | 47.8% (active) |
| COc1ccc(N2CCN(C(=O)CSc3nnc4ncccn34)CC2)cc1 | -2.8% |
| COC(=O)C1=C(C)NC2=C(C(=O)c3ccccc32)C1c1ccc(-c2ccc(C(=O)O)cc2)o1 (centres undefined) | 5.77% |
| CCC(C)(C)n1nnnc1CN1CCN(c2nc3ccc(C)cc3cc2C#N)CC1 | 20.6% |
| Cc1cc(/C=C2/C(=N)N3C(=NC2=O)SN=C3S(C)(=O)=O)c(C)n1-c1ccccc1 | 18.8% |
| CC(C)c1ccccc1OCC(O)CN(CC(O)COc1cccc2ccccc12)C(C)C (centres undefined) | -10.3% |
| Cc1ccc(S(=O)(=O)N2CCC(C(=O)NCC3CCCO3)CC2)cc1 (centres undefined) | 4.25% |
| CCOC(=O)C1CSC(CC(=O)Nc2ccc(OCC)cc2)C(=O)N1 (centres undefined) | -5.22% |
| COc1ccc(C(=O)COC(=O)Cn2cnc3c2c(=O)n(C)c(=O)n3C)c(OC)c1 | -0.66% |
| CCC(C)Cn1c(O)cc2nn(-c3nc4ccccc4s3)c(=O)c-2c1C (centres undefined) | 55.2% (active) |

| Compound | inhibition |
| --- | --- |
| CCOc1ccc(C(=O)NC(=S)Nc2ccc(N3CCOCC3)c(Cl)c2)cc1[N+](=O)[O-] | 15.3% |
| O=C(Nc1cccc2ncccc12)C(Cl)(Cl)Cl | -1.9% |
| COc1ccc2c(c1)C(c1cccs1)=NNC(c1cccnc1)=N2 | 48.7% (active) |
| COc1cc(NC(=O)C2=CC(c3ccc(C)cc3)=NS(=O)(=O)N2C)cc(OC)c1OC | 1.17% |
| CN(C)C=NC(=O)c1cccn1-c1ncc(C(F)(F)F)cc1Cl | -0.36% |
| COC(=O)c1cc(-c2cccs2)nc2ccccc12 | 3.48% |
| CS(=O)(=O)C1=NN2C(=N)/C(=C\c3ccc(OCCOc4ccccc4)cc3)C(=O)N=C2S1 | 18.8% |
| COc1ccc(NC(=O)c2ccccc2CC[N+](=O)[O-])cc1 | 1.6% |
| Cc1nn(CC(=O)Nc2nc3ccccc3s2)c(C)c1[N+](=O)[O-] | -2.22% |
| COC(=O)CCCC1=CC2=CC(=O)C(C)(OC(=O)c3cccs3)C(=O)C2=CN1CC(C)C (centres undefined) | 11.6% |
| O=C(Nc1ccncc1)c1cc(-c2ccccn2)nc2ccc(Br)cc12 | -6.91% |
| CN(C(=O)CC1C(=O)NCCN1Cc1ccc(F)cc1Cl)C1CCCCC1 (centres undefined) | -6.47% |
| CC1CCCN(c2ccc(C(=O)NCCc3ccccc3)cn2)C1 (centres undefined) | -2.49% |
| CCN(CC(=O)Nc1ccccc1OC)C(=O)Cn1cnc2ccccc2c1=O | 0.63% |
| COc1ccc(OC)c(NC(=O)N[C@H](Cc2ccccc2)C(=O)NN)c1 | -4.04% |
| C=CCOc1ccc(Cl)cc1CNCCCN1CCOCC1 | 12.2% |
| C/C(=N\NC(=O)CC(C)C)c1c(C(F)(F)F)[nH]n(-c2nc3ccccc3s2)c1=O | -0.73% |
| O=C(Cc1coc2ccc3ccccc3c12)NCc1cccs1 | 10.5% |
| N#CC1=C(N)Oc2c(ccc3cccnc23)C1c1ccncc1 (centres undefined) | 3.58% |
| Cc1ccc(N2NC(=O)/C(=C/C=C/c3ccco3)C2=O)cc1C | 13.5% |

Source: PubChem BioAssay AID1899 (The Scripps Research Institute Molecular Screening Center, 2009)
